Converted amounts (≈) assume the structure as drawn. The source made the active and inactive calls. The rule behind the calls is not given here.
Experiments:
CCRF-CEM = assay: Growth inhibition of human CCRF-CEM cells after 48 hrs by SRB assay; format: functional
Outline: (§1)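 NCI-60 five-dose screen at 100 µM, 10 µM, 1 µM, 100 nM and 10 nM. Incubation 48 h at 37 °C, 5% CO2, 100% humidity. Growth was expressed relative to the no-drug control and to the time-zero cell number, and GI50 was derived from these values.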

dsDNA [1] = assay: Induction of DNA-interstanded-cross-link formation in [32P]-labeled 49-mer duplex DNA (unknown origin) at 1 mM in absence of H2O2 after 16 hrs by PAGE relative to control; format: functional
Outline: (§2)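 A 32P-labelled 49-mer, annealed with 1.5 equiv complement (65 °C for 3 min in 10 mM potassium phosphate pH 7, 100 mM NaCl, then slow cooling), was used at 1.0 µM before final dilution. Duplex was mixed with compound (final 1 mM), NaCl and potassium phosphate pH 8, with or without H2O2. Incubation 16 h at room temperature, formamide quench, then 20% denaturing PAGE.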

dsDNA [2] = assay: Induction of DNA-interstanded-cross-link formation in [32P]-labeled 49-mer duplex DNA (unknown origin) at 1 mM in presence of H2O2 after 16 hrs by PAGE relative to control; format: functional; outline: as §2
K562 = assay: Growth inhibition of human K562 cells after 48 hrs by SRB assay; format: functional; details: K562, 48 h; outline: as §1
MOLT-4 = assay: Growth inhibition of human MOLT4 cells after 48 hrs by SRB assay; format: functional; details: MOLT-4, 48 h; outline: as §1
RPMI-8226 = assay: Growth inhibition of human RPMI8226 cells after 48 hrs by SRB assay; format: functional; details: RPMI-8226, 48 h; outline: as §1
SR = assay: Growth inhibition of human SR cells after 48 hrs by SRB assay; format: functional; outline: as §1
HOP-92 = assay: Growth inhibition of human HOP92 cells after 48 hrs by SRB assay; format: functional; details: HOP-92, 48 h; outline: as §1
HT-29 = assay: Growth inhibition of human HT-29 cells after 48 hrs by SRB assay; format: functional; details: HT-29, 48 h; outline: as §1
SNB-75 = assay: Growth inhibition of human SNB75 cells after 48 hrs by SRB assay; format: functional; details: SNB-75, 48 h; outline: as §1
Malme-3M = assay: Growth inhibition of human MALME-3M cells after 48 hrs by SRB assay; format: functional; outline: as §1
IGROV-1 = assay: Growth inhibition of human IGROV1 cells after 48 hrs by SRB assay; format: functional; details: IGROV-1, 48 h; outline: as §1
SK-OV-3 = assay: Growth inhibition of human SKOV3 cells after 48 hrs by SRB assay; format: functional; details: SK-OV-3, 48 h; outline: as §1
MDA-MB-468 [3] = assay: Growth inhibition of human MDA-MB-468 cells after 48 hrs by SRB assay; format: functional; details: MDA-MB-468, 48 h; outline: as §1
MCF7 = assay: Growth inhibition of human MCF7 cells after 48 hrs by SRB assay; format: functional; details: MCF7, 48 h; outline: as §1
[4] = Solubility of the compound in PBS buffer at 10 mM at pH 7.4 by UV-based analysis; format: physicochemical
Outline: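 Compound (10 mM DMSO stock) was diluted into pH 7.4 buffer (ethanolamine/KH2PO4/potassium acetate/KCl) to a final 5% DMSO. After sonication and 18 h agitation the mixture was filtered and scanned by UV at 230-800 nm. Solubility was calculated from calibration plots made in 20% acetonitrile buffer, in quadruplicate, with solubility standards on each plate.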

MDA-MB-468 [5] = assay: Growth inhibition of human MDA-MB-468 cells after 48 hrs by […]; format: functional, cell-based; details: MDA-MB-468, 48 h
[6] = Drug level in DMSO-d6/PBS buffer treated with (3-(((2-Amino-3-methoxy-3-oxopropyl)thio)methyl)-4-(bis(2-chloroethyl)amino)phenyl)boronic Acid assessed as compound formation after 10 days in presence of GSH by IT-TOF mass analysis; format: physicochemical; details: 240 h
DNA [7] = assay: Induction of DNA cross-linking activity in human CLL-derived lymphocytes assessed as increase in gammaH2AX formation at 5 to 20 uM after 24 hrs by flow cytometry; format: functional, cell-based
Outline: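 Primary CLL lymphocytes from 5 patients were treated at 5-20 µM for 24 h. γH2AX was quantified by flow cytometry.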

[8] = Chemical stability of the compound in 100 mM pH 6 PBS buffer assessed as compound remaining at 10 mM at room temperature after 2 days; format: physicochemical; details: read-out: Stability
Outline: (§3)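 Compound at 10 mM in 100 mM PBS (pH 6.0 or 7.4, prepared in D2O), diluted 9:1 with DMSO-d6. Kept at room temperature for 3-10 days. The fraction of intact compound was followed by NMR.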

[9] = Chemical stability of the compound in 100 mM pH 6 PBS buffer assessed as compound remaining at 10 mM at room temperature after 4 days; format: physicochemical; details: read-out: Stability; outline: as §3
[10] = Chemical stability of the compound in 90% DMSO/PBS buffer assessed as compound remaining at pH 6 in presence of GSH; format: physicochemical
Outline: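 Compound and GSH at a 1:2 ratio in DMSO-d6/PBS 9:1, pH 6.0, at room temperature. Compound-only and GSH-only samples served as controls. Intact compound was monitored by NMR.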

[11] = Solubility of the compound in 50% DMSO/PBS buffer at 10 mM pH 6 after 3 to 10 days by NMR analysis; format: physicochemical; details: pH 6, 10000 µM
[12] = Chemical stability of the compound in 50% DMSO/PBS buffer assessed as compound remaining at pH 6 in presence of GSH after 48 hrs; format: physicochemical; details: 50% DMSO/PBS buffer with GSH, read-out: Stability
Outline: (§4)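 Compound with GSH in DMSO-d6/PBS buffer 1:1, pH 6. Intact compound was followed by NMR over 24-48 h.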

[13] = Chemical stability of the compound in 50% DMSO/PBS buffer assessed as compound remaining at pH 6 in presence of GSH after 24 hrs; format: physicochemical; details: 50% DMSO/PBS buffer with GSH, read-out: Stability; outline: as §4
[14] = Cytotoxicity against human CLL cells assessed as reduction in cell viability after 24 hrs; format: functional, cell-based
Outline: (§5)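 Patient CLL lymphocytes isolated on Ficoll-Hypaque and held in RPMI 1640 with 10% autologous plasma at 1×10^7 cells/mL, fresh cells only. Cells were exposed to a concentration series for 24 h alongside time-matched untreated controls. Apoptosis was measured by annexin V-FITC/PI flow cytometry, at least 10,000 events per sample; each patient was analysed separately.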

Lymphocyte [15] = assay: Induction of apoptosis in human CLL-derived lymphocytes up to 30000 nM after 24 hrs by Annexin V-FITC/propidium iodide-staining based flow cytometry; format: functional, cell-based; outline: as §5
Lymphocyte [16] = assay: Induction of apoptosis in human lymphocytes at 10 uM after 24 hrs by Annexin V-FITC/propidium iodide-staining based flow cytometry; format: cell-based
Outline: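 Normal PBMCs from 3 donors were isolated on Ficoll and treated at 10 µM. Apoptosis was measured by annexin V-FITC/PI flow cytometry against time-matched untreated controls.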

DNA [17] = assay: Induction of DNA cross-linking activity in human CLL-derived lymphocytes assessed as increase in gammaH2AX formation at 10 uM after 24 hrs by flow cytometry; format: functional, cell-based
Outline: (§6)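 Primary CLL lymphocytes from 3 patients were treated for 24 h at 10 µM or 1 µM, depending on compound. H2AX phosphorylation (% γH2AX) was measured by flow cytometry.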

[18] = Toxicity in CD1 mouse at 1.5 mg/kg/day, ip for 5 days per week measured after 3 months; format: organism-based; details: in vivo, 120 h
Outline: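 Mice were dosed i.p. at 1.5 mg/kg per day, 5 days per week, over three months and observed for toxicity.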

MDA-MB-468 [19] = assay: Antitumor activity against human MDA-MB-468 cells xenografted in nude CD1 mouse assessed as tumor size of initial size at 1.5 mg/kg/day, ip measured after 7 weeks (reference value: 278 to 657%); format: functional
Outline: (§7)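 Female athymic nude mice (35 days, 20-22 g) received 2 million MDA-MB-468 cells s.c. in the flank, suspended in 1:1 matrigel/DMEM. Mice with palpable tumours were given 1.5 mg/kg i.p. or vehicle, 11 mice per group. Tumour size was measured by caliper every 7 days and body weight was recorded regularly.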

[20] = Toxicity in CD1 mouse xenografted with human MDA-MB-468 cells assessed as body weight change at 1.5 mg/kg/day, ip measured after 7 weeks; format: organism-based; details: in vivo, 1176 h; outline: as §7
[21] = Chemical stability of the compound in 100 mM pH 7.4 PBS buffer assessed as compound remaining at 10 mM at room temperature after 2 days; format: physicochemical; details: read-out: Stability; outline: as §3
[22] = Chemical stability of the compound in 100 mM pH 7 PBS buffer assessed as compound remaining at 10 mM at room temperature after 4 days; format: physicochemical; details: read-out: Stability; outline: as §3
[23] = Drug metabolism in DMSO-d6/PBS buffer assessed as (S)-3-((2-amino-3-methoxy-3-oxopropylthio)methyl)-4-((2-chloroethyl)(2-hydroxyethyl)amino)phenylboronic acid formation after 10 days in presence of GSH by IT-TOF mass analysis
[24] = Drug metabolism in DMSO-d6/PBS buffer assessed as 1-(2-chloroethyl)-5-(methoxycarbonyl)-1,2,3,4,5,7-hexahydrobenzo[g][1,3,6]thiadiazonin-9-ylboronic acid formation after 10 days in presence of GSH by IT-TOF mass analysis
[25] = Drug metabolism in DMSO-d6/PBS buffer assessed as 1-(2-hydroxyethyl)-5-(methoxycarbonyl)-1,2,3,4,5,7-hexahydrobenzo[g][1,3,6]thiadiazonin-9-ylboronic acid formation after 10 days in presence of GSH by IT-TOF mass analysis
[26] = Drug level in DMSO-d6/PBS buffer treated with 4-(bis(2-chloroethyl)amino)phenylboronic acid assessed as compound formation after 10 days in presence of GSH by IT-TOF mass analysis; format: physicochemical; details: 240 h
[27] = test system: Panel NCI-60 (60 carcinoma cell lines); assay: Growth inhibition of human NCI60 cells at 10 uM after 48 hrs by SRB assay relative to control; format: functional, cell-based
Outline: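 NCI-60 one-dose screen: cells exposed to 10 µM for 48 h at 37 °C, 5% CO2, 100% humidity. Percent growth is given relative to the no-drug control and the time-zero cell count.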

DNA [28] = assay: Induction of DNA cross-linking activity in human CLL-derived lymphocytes assessed as increase in gammaH2AX formation at 1 uM after 24 hrs by flow cytometry; format: functional, cell-based; outline: as §6

Cc1cc(N(CCCl)CCCl)ccc1B1OC(C)(C)C(C)(C)O1
GI50 (CCRF-CEM): 2.9 µM | Activity (dsDNA [1]): 1.5 to 15% | Activity (dsDNA [2]): < 65% | GI50 (K562): 5.48 µM | GI50 (MOLT-4): 2.6 µM | GI50 (RPMI-8226): 12 µM | GI50 (SR): 0.49 µM | GI50 (HOP-92): 13.3 µM | GI50 (HT-29): 14.7 µM | GI50 (SNB-75): 10.1 µM | GI50 (Malme-3M): 13.6 µM | GI50 (IGROV-1): 16.1 µM | GI50 (SK-OV-3): 4.62 µM | GI50 (MDA-MB-468 [3]): 7.88 µM | GI50 (MCF7): 3.86 µM | solubility [4]: 24 µM (≈ 8.59 µg/mL) | IC50 (MDA-MB-468 [5]): 48.3 µM

N[C@H](CSCc1cc(B(O)O)ccc1N(CCO)CCCl)C(=O)O
Drug uptake [6]: Active

CC1(C)OB(c2ccc(CO)cc2)OC1(C)C
Activity (DNA [7]): inactive

COC(=O)[C@H](N)CSCc1cc(B(O)O)ccc1N(CCCl)CCCl
GI50 (CCRF-CEM): 0.54 µM | remaining at 48 h, 10000 µM [8]: 92% | remaining at 96 h, 10000 µM [9]: 85% | Stability [10]: Stable | solubility [11]: Insoluble | remaining at 48 h [12]: 70% | remaining at 24 h [13]: 90% | Activity (dsDNA [1]): 1.5 to 15% | Activity (dsDNA [2]): < 65% | GI50 (K562): 3.25 µM | GI50 (MOLT-4): 0.6 µM | GI50 (RPMI-8226): 2.62 µM | GI50 (SR): 0.28 µM | GI50 (HOP-92): 0.56 µM | GI50 (HT-29): 4.03 µM | GI50 (SNB-75): 0.85 µM | GI50 (Malme-3M): 2.39 µM | GI50 (IGROV-1): 3.32 µM | GI50 (SK-OV-3): 1.46 µM | GI50 (MDA-MB-468 [3]): 1.49 µM | GI50 (MCF7): 0.72 µM | solubility [4]: 231 µM (≈ 94.5 µg/mL) | IC50 [14]: 0.003 to 0.778 µM | Activity (Lymphocyte [15]): Active | Activity (Lymphocyte [16]): Non-Toxic | Activity (DNA [17]): Active | Activity [18]: Non-Toxic | Activity (MDA-MB-468 [19]): 58 - 178% | Activity [20]: Non-Toxic | remaining at 48 h, 10000 µM [21]: 92% | remaining at 96 h, 10000 µM [22]: 85% | Drug metabolism [23]: Metabolite detected | Drug metabolism [24]: Metabolite detected | Drug metabolism [25]: Metabolite detected | IC50 (MDA-MB-468 [5]): 3.4 µM

OCCN(CCCl)c1ccc(B(O)O)cc1
Drug uptake [26]: Active

CCCCOC(=O)C(NC(=O)OC(C)(C)C)c1cn(Cc2cc(B3OC(C)(C)C(C)(C)O3)ccc2N(CCCl)CCCl)c2ccccc12 (centres undefined)
Activity (dsDNA [1]): < 5% | growth inhibition (GI) [27]: inactive

COC(=O)C1CSCc2cc(B(O)O)ccc2N(CCCl)CCN1 (centres undefined)
Drug uptake [6]: Active

COc1cc(N(CCCl)CCCl)ccc1B1OC(C)(C)C(C)(C)O1
Activity (dsDNA [1]): 8% | Activity (dsDNA [2]): < 65% | solubility [4]: 50 µM (≈ 18.7 µg/mL) | Activity (Lymphocyte [16]): Non-Toxic | Activity (DNA [28]): Active | IC50 (MDA-MB-468 [5]): 34.4 µM

Source: ChEMBL document CHEMBL4382201 (J Med Chem, 2018)
